In ChEMBL document CHEMBL1125365, “Acyl-CoA:cholesterol O-acyl transferase (ACAT) inhibitors. 1. 2-(Alkylthio)-4,5-diphenyl-1H-imidazoles as potent inhibitors of ACAT” (J Med Chem, 1992) one finds inhibition and IC50 data, which are given here for 45 molecules.

Molecules are shown by their SMILES.

Common to all, as to format: microsomes
The target in experiment [1] is T1, Sterol O-acyltransferase 1 (Rattus norvegicus) (UniProt O70536).
T1 sequence (whole entry): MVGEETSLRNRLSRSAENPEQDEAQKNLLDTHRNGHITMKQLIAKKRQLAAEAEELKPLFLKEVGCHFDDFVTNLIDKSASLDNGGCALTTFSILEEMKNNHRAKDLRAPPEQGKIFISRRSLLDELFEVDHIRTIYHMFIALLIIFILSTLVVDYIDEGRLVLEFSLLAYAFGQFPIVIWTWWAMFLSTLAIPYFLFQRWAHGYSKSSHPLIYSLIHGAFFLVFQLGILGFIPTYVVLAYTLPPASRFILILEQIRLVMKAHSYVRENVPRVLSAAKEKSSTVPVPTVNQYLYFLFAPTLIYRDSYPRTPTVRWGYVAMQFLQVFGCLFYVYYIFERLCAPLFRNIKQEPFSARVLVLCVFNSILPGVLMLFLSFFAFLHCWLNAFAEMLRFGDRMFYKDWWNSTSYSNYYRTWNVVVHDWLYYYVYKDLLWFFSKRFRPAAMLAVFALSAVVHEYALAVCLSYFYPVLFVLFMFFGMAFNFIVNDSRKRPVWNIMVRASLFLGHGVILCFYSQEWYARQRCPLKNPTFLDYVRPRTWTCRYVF
Put plainly: In vitro acyl coenzyme A:cholesterol acyltransferase (ACAT) activity in rat liver microsome at a concentration of 10 micro g/mL. Summed up: (§1)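 Enzyme source was hepatic microsomes from cholesterol-fed rats, 60 μg microsomal protein per reaction, with 90 μM radiolabeled oleoyl-CoA. Cholesterol ester formed was separated by TLC and quantified by scintillation counting. Compounds were tested at a single fixed concentration of 1 or 10 μg/mL, and results were given as percent inhibition of enzyme activity.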
Background: Liver microsomes are vesicles of endoplasmic reticulum, rich in cytochrome P450 enzymes.

The target of experiment [2] is T2, Sterol O-acyltransferase 1 (Rattus norvegicus, UniProt O70536).
T2 sequence (O70536 whole entry): T1 sequence (whole entry)
Description: Inhibition of acyl coenzyme A:cholesterol acyltransferase (ACAT) activity in rat liver microsome. Summed up: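 The assay used rat hepatic microsomes from cholesterol-fed animals (60 μg protein) and 90 μM radiolabeled oleoyl-CoA. Cholesterol ester product was resolved by TLC and counted by scintillation. IC50 was the concentration inhibiting 50% of enzyme activity.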

The target in experiment [3] is T1, Sterol O-acyltransferase 1 (Rattus norvegicus). Description: Tested in vitro for acyl coenzyme A:cholesterol acyltransferase (ACAT) activity in rat liver microsome at a concentration of 1 micro g/mL. Summed up:
as §1

For the molecule `O=C(O)CCC(O)CSc1nc(-c2ccccc2)c(-c2ccccc2)[nH]1` (centres undefined), in experiment [1], the inhibition worked out at 76%. For the molecule `C[C@@]1(O)CC(=O)OC(CSc2nc(-c3ccccc3Cl)c(-c3ccccc3Cl)[nH]2)C1` (some centres undefined), the inhibition in experiment [1] was 99%. For the same molecule, the IC50 in experiment [2] was determined as 140 nM. `Cn1c(SC[C@H]2C[C@@](C)(O)CC(=O)O2)nc(-c2ccccc2)c1-c1ccccc1.Cn1c(SC[C@H]2C[C@](C)(O)CC(=O)O2)nc(-c2ccccc2)c1-c1ccccc1`: the inhibition in experiment [1] was found to be 90%. Also, the IC50 in experiment [2] is 2600 nM.

In the case of `CC1=CC(=O)OC(CSc2nc(-c3ccc(F)cc3)c(-c3ccc(F)cc3)[nH]2)C1` (centres undefined), the inhibition in experiment [1] turned out to be 96%. Also, the IC50 in experiment [2] was 610 nM. In turn, `c1ccc(CSc2nc(-c3ccccc3)c(-c3ccccc3)[nH]2)cc1` returned an inhibition in experiment [3] of 90%. This molecule registered an IC50 in experiment [2] of 290 nM. In turn, `C[C@]1(O)CC(=O)OC(CSc2nc(-c3ccccc3)n(-c3ccccc3)n2)C1` (some centres undefined) yielded an inhibition in experiment [3] of 12%.

In experiment [3], `Clc1cccc(-c2[nH]c(SCC3CCCCO3)nc2-c2ccccc2)c1` (centres undefined) came in with an inhibition of 90%. In experiment [2], this molecule came in with an IC50 of 560 nM. In the case of `COc1ccc(-c2nc(SCC3C[C@](C)(O)CC(=O)O3)[nH]c2-c2ccc(OC)cc2)cc1` (some centres undefined), in experiment [1], the inhibition was found to be 87%. Also, in experiment [2], 420 nM corresponded to half-maximal inhibition (IC50).

For the molecule `c1ccc(-c2nc(SCCC3OCCCO3)[nH]c2-c2ccccc2)cc1`, the inhibition in experiment [3] worked out at 80%. Besides, 730 nM corresponded to half-maximal inhibition in experiment [2] (IC50). The matching figures for `CC(C)c1ccc(-c2nc(SC[C@H]3C[C@@](C)(O)CC(=O)O3)[nH]c2-c2ccc(C(C)C)cc2)cc1.CC(C)c1ccc(-c2nc(SC[C@H]3C[C@](C)(O)CC(=O)O3)[nH]c2-c2ccc(C(C)C)cc2)cc1`: 90% and 230 nM. In experiment [1], `C[C@@]1(O)CC(=O)O[C@@H](CSc2nc(-c3ccccc3)c(-c3ccccc3)o2)C1.C[C@]1(O)CC(=O)O[C@@H](CSc2nc(-c3ccccc3)c(-c3ccccc3)o2)C1` yielded an inhibition of 13%. The molecule `COc1ccccc1-c1nc(S)[nH]c1-c1ccccc1OC` yielded an inhibition in experiment [3] of 0%. As to `Sc1nc(-c2ccccc2Cl)c(-c2ccccc2Cl)[nH]1`, the inhibition in experiment [1] worked out at 27%. As to `CCOC(CSc1nc(-c2ccco2)c(-c2ccco2)[nH]1)OCC`, the inhibition in experiment [3] came out at 34%. As for `C[C@@]1(O)CC(=O)O[C@@H](CSc2nc(-c3ccc(C(F)(F)F)cc3)c(-c3ccc(C(F)(F)F)cc3)[nH]2)C1.C[C@]1(O)CC(=O)O[C@@H](CSc2nc(-c3ccc(C(F)(F)F)cc3)c(-c3ccc(C(F)(F)F)cc3)[nH]2)C1`, the inhibition in experiment [1] was 95%. Besides, in experiment [2], the midpoint of inhibition, the IC50, lay at 1000 nM. The matching figures for `COc1cccc(-c2nc(SCC3C[C@](C)(O)CC(=O)O3)[nH]c2-c2cccc(OC)c2)c1` (some centres undefined): 97% and 570 nM.

Consider `O=C1CCC(CSc2nc(-c3ccccc3)c(-c3ccccc3)[nH]2)N1` (centres undefined), for which the inhibition in experiment [3] was determined as 87%. Moreover, half-maximal inhibition in experiment [2] (IC50) was put at 360 nM. For `CCOC(CSc1nc(-c2ccccn2)c(-c2ccccn2)[nH]1)OCC`, the inhibition in experiment [1] is 15%. Turning to `COc1ccc(-c2nc(SCC3C[C@@](C)(O)CC(=O)O3)[nH]c2-c2ccc(OC)cc2)cc1` (some centres undefined), in experiment [1], the inhibition was 96%. In experiment [2], this molecule gave an IC50 of 340 nM. With `CCOC(=O)CC(C)(O)CC(O)CSc1nc(-c2ccccc2)c(-c2ccccc2)[nH]1` (centres undefined), the inhibition in experiment [3] worked out at 91%. Further, the IC50 in experiment [2] stood at 280 nM.

In turn, `C[C@@]1(O)CC(=O)OC(CSc2nc(-c3cccc(Cl)c3)c(-c3cccc(Cl)c3)[nH]2)C1` (some centres undefined) registered an inhibition in experiment [3] of 93%. It took 110 nM to reach half-maximal inhibition in experiment [2] (IC50). As for `CC1=CC(=O)OC(CSc2nc(-c3ccc(Cl)cc3)c(-c3ccc(Cl)cc3)[nH]2)C1` (centres undefined), the inhibition in experiment [3] came to 77%. The molecule `C[C@@]1(O)CC(O)O[C@@H](CSc2nc(-c3ccccc3)c(-c3ccccc3)[nH]2)C1` (some centres undefined) showed an inhibition in experiment [3] of 94%. In experiment [2], this molecule showed a 50% inhibitory concentration (IC50) of 160 nM. With `O=C1CCC(CSc2nc(-c3ccccc3)c(-c3ccccc3)[nH]2)O1` (centres undefined), the inhibition in experiment [1] is 78%. Regarding `COC(CSc1nc(-c2ccccc2)c(-c2ccccc2)[nH]1)OC`, the inhibition in experiment [1] turned out to be 99%. Besides, the IC50 in experiment [2] was 580 nM. Molecule `O=C(O)CCCCCSc1nc(-c2ccccc2Cl)c(-c2ccccc2Cl)[nH]1` yielded an inhibition in experiment [1] of 20%. In experiment [3], `COc1ccccc1-c1nc(SC[C@H]2C[C@@](C)(O)CC(=O)O2)[nH]c1-c1ccccc1OC.COc1ccccc1-c1nc(SC[C@H]2C[C@](C)(O)CC(=O)O2)[nH]c1-c1ccccc1OC` gave an inhibition of 29%.

Molecule `C[C@@]1(O)CC(=O)OC(CSc2nc(-c3ccccc3)c[nH]2)C1` (some centres undefined) came in with an inhibition in experiment [1] of 0%. In experiment [3], `O=C1CC(O)CC(CSc2nc(-c3ccccc3)c(-c3ccccc3)[nH]2)O1` (centres undefined) displayed an inhibition of 89%. In experiment [2], this molecule came in with an IC50 of 910 nM. For `COc1ccc(-c2nc(S)[nH]c2-c2ccc(OC)cc2)cc1`, the inhibition in experiment [1] was 42%.

As to `CC1=CC(=O)OC(CSc2nc(-c3ccccc3Cl)c(-c3ccccc3Cl)[nH]2)C1` (centres undefined), the inhibition in experiment [1] came out at 95%. In experiment [2], this molecule had an IC50 of 1700 nM. In experiment [1], `CC1=CC(=O)OC(CSc2nc(-c3ccc(C)cc3)c(-c3ccc(C)cc3)[nH]2)C1` (centres undefined) came in with an inhibition of 97%. Further, half-maximal inhibition in experiment [2] (IC50) required 280 nM.

`Cc1ccc(-c2nc(SC[C@H]3C[C@@](C)(O)CC(=O)O3)[nH]c2-c2ccc(C)cc2)cc1.Cc1ccc(-c2nc(SC[C@H]3C[C@](C)(O)CC(=O)O3)[nH]c2-c2ccc(C)cc2)cc1` had an inhibition in experiment [1] of 99%. The midpoint of inhibition in experiment [2], the IC50, lay at 170 nM.

On to `CO[C@H]1C[C@H](O)C[C@@H](CSc2nc(-c3ccccc3)c(-c3ccccc3)[nH]2)O1`, for which, in experiment [3], the inhibition is 92%. For the same molecule, the IC50 in experiment [2] stood at 90 nM. The molecule `Clc1ccccc1-c1[nH]c(SCC2CCCCO2)nc1-c1ccccc1` (centres undefined) came in with an inhibition in experiment [3] of 76%. In experiment [1], `CCSc1nc(-c2ccccc2)c(-c2ccccc2)[nH]1` had an inhibition of 99%. Moreover, the IC50 in experiment [2] amounted to 770 nM.

For `CC(C)(C)c1ccc(-c2nc(SC[C@H]3C[C@@](C)(O)CC(=O)O3)[nH]c2-c2ccc(C(C)(C)C)cc2)cc1.CC(C)(C)c1ccc(-c2nc(SC[C@H]3C[C@](C)(O)CC(=O)O3)[nH]c2-c2ccc(C(C)(C)C)cc2)cc1`, the inhibition in experiment [3] is 32%. Consider `CO[C@H]1O[C@H](CSc2nc(-c3ccccc3)c(-c3ccccc3)[nH]2)[C@@H](O)[C@H](O)[C@@H]1O`, for which the inhibition in experiment [3] was determined as 52%. `Clc1ccc(-c2[nH]c(SCC3CCCCO3)nc2-c2ccccc2)cc1` (centres undefined) showed an inhibition in experiment [3] of 87%. For the molecule `C[C@@]1(O)CC(=O)O[C@@H](CS(=O)(=O)c2nc(-c3ccccc3)c(-c3ccccc3)[nH]2)C1`, the inhibition in experiment [1] is 23%.

Consider `CC(O)(CC(=O)OC(C)(C)C)CC(O)CSc1nc2c3ccccc3c3ccccc3c2[nH]1` (centres undefined), for which the inhibition in experiment [3] came to 41%. The molecule `C[C@@]1(O)CC(=O)OC(CSc2nc(-c3ccc(F)cc3)c(-c3ccc(F)cc3)[nH]2)C1` (some centres undefined) had an inhibition in experiment [1] of 97%. Also, in experiment [2], 790 nM corresponded to half-maximal inhibition (IC50). With `C[C@@]1(O)CC(=O)O[C@@H](CSc2nc(-c3ccccc3)c(-c3ccccc3)n2-c2ccccc2)C1.C[C@]1(O)CC(=O)O[C@@H](CSc2nc(-c3ccccc3)c(-c3ccccc3)n2-c2ccccc2)C1`, in experiment [1], the inhibition was 32%.

In experiment [1], `C[C@@]1(O)CC(=O)O[C@@H](CSc2nc(-c3ccccc3)c(-c3ccccc3)s2)C1.C[C@]1(O)CC(=O)O[C@@H](CSc2nc(-c3ccccc3)c(-c3ccccc3)s2)C1` displayed an inhibition of 4%. `CC1=CC(=O)OC(CSc2nc(-c3cccc(Cl)c3)c(-c3cccc(Cl)c3)[nH]2)C1` (centres undefined) yielded an inhibition in experiment [1] of 98%. For the same molecule, the 50% inhibitory concentration (IC50) in experiment [2] was 440 nM.

As usually defined, the inhibition is the share of the control response that was lost under treatment. A word on the IC50: it is the concentration that inhibits the measured activity by half. Low readings indicate higher potency, high ones lower potency.
